Source: PubChem
In the library only some 1.8% were active in any assay of this set; here they are far more common.
M4 PAM: positive allosteric modulators of human muscarinic M4 receptor. P08173. CHO-K1 hM4/Gqi5, Fluo-8 calcium fluorescence, ACh EC20; 0% = ACh EC20, 100% = maximal ACh. activation, % at 3 µM. actives 0.4% (n = 360,000). AID 624126;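 active = activation above its plate's cutoff, the mean activation of sample wells plus 3 SD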
M5 PAM: potentiates acetylcholine response at human M5 receptor | P08912 | CHO-K1 hM5, Fluo-8 calcium, ACh EC20 PAM; 0% = ACh EC20, 100% = ACh EC100 | activation, % at 3 µM | actives 0.3% (n = 360,000) | AID 624038;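 active = activation above the run cutoff, the mean activation of all test compounds plus 3 SD, cut at about 18% in these data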
Target sequence (P08912 whole entry, looked up): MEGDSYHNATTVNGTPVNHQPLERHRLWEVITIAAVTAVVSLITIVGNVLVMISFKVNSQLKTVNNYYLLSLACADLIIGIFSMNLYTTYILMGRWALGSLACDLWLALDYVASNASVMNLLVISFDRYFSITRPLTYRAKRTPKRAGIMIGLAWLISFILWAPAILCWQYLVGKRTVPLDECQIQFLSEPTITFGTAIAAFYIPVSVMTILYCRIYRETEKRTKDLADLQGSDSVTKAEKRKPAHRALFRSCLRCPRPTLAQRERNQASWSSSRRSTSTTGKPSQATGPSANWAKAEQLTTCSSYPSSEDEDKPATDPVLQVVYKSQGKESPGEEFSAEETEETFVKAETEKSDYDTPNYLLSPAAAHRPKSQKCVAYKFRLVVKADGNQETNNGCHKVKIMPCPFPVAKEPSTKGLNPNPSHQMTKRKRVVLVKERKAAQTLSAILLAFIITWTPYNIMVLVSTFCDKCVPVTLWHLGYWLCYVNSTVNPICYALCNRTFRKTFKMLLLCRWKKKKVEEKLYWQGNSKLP
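System – CHO-K1 hM5 cells · Compound – 3 µM, single dose · Incubation – compound preincubation 140 s before EC20 acetylcholine addition · Technique – Fluo-8 calcium fluorescence · Measure – Max/basal fluorescence ratio as % of EC20–EC100 ACh window · Benchmarks – low control EC20 acetylcholine (0%), high control EC100 acetylcholine (100%) · Replication – singlicate, one well per test compound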
M5 antag: blocks acetylcholine activation of human M5 receptor; actives 0.59% (n = 360,000); inhibition, % at 3 µM; CHO-hM5 cells, Fluo-8 calcium fluorescence, ACh EC80; P08912;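 active = inhibition above a per-plate cutoff, the mean of that plate's test compounds plus 3 SD, cut at about 27% in these data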;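 note: 0% = acetylcholine EC80 with DMSO and 100% = DMSO without agonist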
M4 antag: blocks acetylcholine activation of human M4 receptor. actives 0.73% (n = 360,000). AID 624125. inhibition, % at 3 µM. P08173. CHO-hM4 cells, ACh EC80, Fluo-8 calcium fluorescence;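 active = inhibition above its plate's cutoff, the mean inhibition of sample wells plus 3 SD, cut at about 27% in these data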;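 note: 0% = acetylcholine EC80 with DMSO and 100% = DMSO without agonist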
CHRM5 agonist: agonists of human muscarinic M5 receptor (CHRM5). activation, % at 3 µM. AID 624037. actives 0.19% (n = 360,000). CHO-K1 hM5 cells, Fluo-8 calcium fluorescence; 0% DMSO wells, 100% maximal acetylcholine response;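 active = activation above the run's mean over test compounds plus 3 SD, cut at about 23% in these data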;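 note: signal is peak over basal fluorescence ratio across the kinetic read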
M4 ag: CHRM4 agonism in calcium assay. activation, % at 3 µM. AID 624127. CHO-K1 hM4/Gqi5, Fluo-8 calcium fluorescence; vehicle 0%, full acetylcholine response 100%. actives 0.14% (n = 360,000). P08173;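 active = activation above the run mean over all test wells plus 3 SD, cut at about 32% in these data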;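 note: peak over basal fluorescence ratio per well then scaled between controls; 0% = DMSO wells and 100% = acetylcholine at EC100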
The depositor's hits bear a star.

SMILES	M4 PAM	M5 PAM	M5 antag	M4 antag	CHRM5 agonist	M4 ag
Cc1cc(C(=O)NCCc2ccccc2)c2cc(F)ccc2n1	-6	1	-3	-3	-7	1
O=c1[nH]c2nc(Br)[nH]c(=O)c2[nH]1	5	4	8	12	4	0
Cc1ccc(Nc2nc3ccccc3nc2Nc2c(C)n(C)n(-c3ccccc3)c2=O)cc1	12	23*	-11	-5	3	1
Cc1cccc(N2CCN(C(=O)CCCCCn3c(=S)[nH]c4ccc(N5CCOCC5)cc4c3=O)CC2)c1C	2	0	-8	-12	-6	5
CCN(CC)CCNC(=O)c1ccc(NC(=O)c2cn(-c3ccc(F)cc3)nc2-c2cccc(OC)c2)cc1	-18	-19	67*	48*	-8	3
COc1ccc2nc(S(=O)Cc3ncc(C)c(OC)c3C)[nH]c2c1 (stereo unspecified)	-16	-5	5	42*	0	1
O=C(CC(NC(=O)OCc1ccccc1)C(=O)OCc1ccccc1)OCc1ccccc1 (stereo unspecified)	-8	-10	19	28*	-3	8
S=C(NCC1CCCO1)NC1CCCC1 (stereo unspecified)	1	3	-6	-2	-2	0
COc1ccc(NC(=O)c2cccc(N3C(=O)c4ccc(C(=O)Nc5ccc(OC)c(O)c5)cc4C3=O)c2)cc1O	7	-4	26	-3	-3	2
COc1ccc(C2=CC(=O)CC(c3ccc(OC)cc3)C2)cc1 (stereo unspecified)	-1	-14	29*	-1	-7	2
O=C(NCc1ccncc1)[C@@H]1CCCN1C(=O)[C@H]1CCCN1C(=O)c1c(F)cccc1F	-1	4	-3	2	3	1
CCN1/C(=C/c2sc(-c3ccccc3C)c[n+]2C)Sc2ccccc21	-16	-21	37*	23	-3	11
COc1ccc(N(CC(=O)Nc2ccccc2OC)S(=O)(=O)c2ccc(NC(C)=O)cc2)cc1	-9	-11	32*	3	-6	12
Cc1cccc(C(=O)Nc2ccc(C(=O)/C=C/c3ccncc3)cc2)c1	-13	7	2	33*	4	17
O=C(NNC(=O)c1cc(-c2ccncc2)nc2ccccc12)c1cccc(Cl)c1	-2	-5	4	4	2	3
CC1(C(=O)NS(=O)(=O)c2cccc(C#N)c2)CCN1C(=O)c1ccco1 (stereo unspecified)	0	5	14	5	3	0
Cc1cc(NC(=O)COc2ccc(C)c(C)c2)no1	3	11	-8	3	2	2
CCC(NC(=O)CCCc1ccccc1)c1ccccc1 (stereo unspecified)	-1	-4	6	6	-5	0
CC(=O)Nc1ccc2c(c1)Cc1cc(N3C(=O)C=CC3=O)ccc1-2	-7	-16	16	33*	-8	5
Nc1c2c(nc3sc4c(c13)CCCC4)-c1ccccc1CC2	-4	1	6	6	-8	0
CCc1ccc(NC(=O)c2nc(S(=O)(=O)Cc3ccccc3)ncc2Cl)cc1	-12	-8	20	68*	-6	3
CS(=O)(=O)Nc1cccc(-c2cn3c(n2)SCC3)c1	7	-5	31*	-8	-7	0
N/C(=N\NC(=O)c1cccc(F)c1)c1cc2ccccc2oc1=O	28*	9	-2	-11	0	1
COC(=O)CCCCNC(=O)Nc1ccccc1	6	23*	0	7	1	1
O=C(COC(=O)/C=C/c1ccc(S(=O)(=O)N2CCOCC2)cc1)NCc1ccccc1	4	5	5	23	3	5
SMILES	M4 PAM	M5 PAM	M5 antag	M4 antag	CHRM5 agonist	M4 ag
O=C(NCCCCCCCN1CCCCCCC1)C(C1CCCCC1)C1CCCCC1	-11	-44	3	75*	-12	3
OC1(c2cccs2)CN(c2ccccc2)C2=[N+]1CCCC2 (stereo unspecified)	-6	-5	1	-3	-16	1
OCc1ccnc2c(O)cccc12	7	22*	1	1	0	1
CC(CCc1ccccc1)NC(=O)C1CCN(S(=O)(=O)c2ccc(F)cc2)CC1 (stereo unspecified)	-3	2	-2	-6	2	4
O=C(NCc1ccc2c(c1)OCO2)C1CC(=O)N(CCc2ccc(F)cc2)C1 (stereo unspecified)	5	3	-4	-12	0	2
CCC(Oc1nc2ccccc2nc1-c1ccccc1NC(C)=O)C(=O)c1ccccc1 (stereo unspecified)	33*	-1	-1	19	5	-1
Cc1c(C(=O)NCc2ccccc2)oc2ccc(S(=O)(=O)N3CCC4(CC3)OCCO4)cc12	-8	-14	11	12	5	10
Nc1c(Cl)c(Cl)nc(C(=O)OCC(=O)NC2CCCCC2)c1Cl	-3	2	-16	0	-2	3
C[C@]12C=CC(=O)C=C1CC[C@H]1[C@@H]3C[C@@H](O)[C@](O)(C(=O)CO)[C@@]3(C)C[C@H](O)[C@@]12F	1	-18	0	-22	48*	4
CCOC(=O)N1CCC(NC(=S)Nc2ccc3nc(N4CCN(CC)CC4)cc(C)c3c2)CC1	-31	1	3	37*	0	-2
O=C(NCC(c1ccc(F)cc1)N1CCOCC1)c1ccc([N+](=O)[O-])o1 (stereo unspecified)	2	-7	14	3	1	2
CC(=O)OC[C@@H]1CN(Cc2cccc(C(F)(F)F)c2)C[C@H](n2cnc3c(NCc4ccco4)ncnc32)O1	-10	-8	8	16	7	24
CCOc1ccc(N(CCCCO)C(=S)NC(=O)c2ccc(C)c(Br)c2)cc1	2	6	-5	1	-6	1
COC(=O)Cc1ccc(OC2(C)CCN(Cc3ccccc3)C2)cc1 (stereo unspecified)	-13	-10	12	63*	-3	0
CCN(C(=O)CSc1nccc(=O)[nH]1)C1CCCCC1	3	6	13	17	-1	0
CCN(CC)c1ccc(/C=C/c2cc(-c3ccccc3)c3ccccc3n2)cc1	-5	-5	20	31*	9	24
CCC(C)NC(=O)C1c2ccccc2C(=O)N1Cc1ccc(OC)cc1OC (stereo unspecified)	1	3	-9	-3	2	1
CCCCN1CC(N2CCCCC2)CS1(=O)=O (stereo unspecified)	-2	-7	-2	-4	1	1
Cc1ccc(-c2csc(N3CCC(NS(=O)(=O)c4ccc5c(c4)OCCO5)CC3)n2)cc1	-10	-21	28*	21	4	10
